According to ChEMBL document CHEMBL1949501, “Novel acid-type cyclooxygenase-2 inhibitors: Design, synthesis, and structure-activity relationship for anti-inflammatory drug” (Eur J Med Chem, 2012):

Key:
[1] = target: T1, Prostaglandin G/H synthase 2 (Homo sapiens, UniProt P35354); assay: Inhibition of COX-2-mediated 6-keto-PGF1alpha production in IL-1beta-induced HUVEC preincubated for 20 mins prior A23187 stimulation measured after 15 mins by RIA
T1 sequence (P35354 whole entry): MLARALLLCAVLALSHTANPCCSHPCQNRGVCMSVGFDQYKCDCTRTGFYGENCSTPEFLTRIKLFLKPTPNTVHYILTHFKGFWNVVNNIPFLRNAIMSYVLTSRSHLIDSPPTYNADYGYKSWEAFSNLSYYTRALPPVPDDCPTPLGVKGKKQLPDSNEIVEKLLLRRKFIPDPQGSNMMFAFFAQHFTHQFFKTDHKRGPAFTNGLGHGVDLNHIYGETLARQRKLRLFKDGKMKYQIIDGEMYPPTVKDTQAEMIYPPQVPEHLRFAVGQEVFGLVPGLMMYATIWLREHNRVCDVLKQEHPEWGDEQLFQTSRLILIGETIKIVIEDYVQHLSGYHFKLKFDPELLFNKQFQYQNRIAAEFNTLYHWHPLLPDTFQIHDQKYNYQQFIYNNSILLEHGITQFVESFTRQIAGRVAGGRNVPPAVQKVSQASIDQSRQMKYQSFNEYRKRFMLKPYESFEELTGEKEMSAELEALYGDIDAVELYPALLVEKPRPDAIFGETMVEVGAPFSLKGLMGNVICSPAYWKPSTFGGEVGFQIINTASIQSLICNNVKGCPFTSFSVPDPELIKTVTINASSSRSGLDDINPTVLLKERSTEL

[2] = target: T2, Prostaglandin G/H synthase 1 (Homo sapiens, UniProt P23219); assay: Inhibition of COX-1-mediated TXB2 production in human platelets preincubated for 20 mins prior A23187 stimulation measured after 15 mins by RIA
[3] = target: T1, Prostaglandin G/H synthase 2; assay: Inhibition of COX-2-mediated PGE2 production in LPS-induced human whole blood after 24 hrs by RIA
Procedure, shortened: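 Heparinized whole blood from healthy adult volunteers mixed with compound in DMSO (0.1–100 µM final; DMSO under 0.1%) and E. coli 0111:B4 LPS (30 µg/mL final), incubated 24 h at 37 °C to induce COX-2; PGE2 synthesis measured; IC50.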

[4] = target: T2, Prostaglandin G/H synthase 1; assay: Inhibition of COX-1-mediated TXB2 production in human whole blood after 30 mins post A23187 stimulation by RIA
[5] = target: COX-1/COX-2 (Homo sapiens) (UniProt P35354+P23219); assay: Selectivity ratio of IC50 for COX-1-mediated TXB2 production in human platelets to IC50 for COX-2-mediated 6-keto-PGF1alpha production in IL-1beta-induced HUVEC
[6] = system: Rattus norvegicus; assay: Antiinflammatory activity in SPF/VAF Sprague-Dawley rat assessed as inhibition of carrageenan-induced paw oedema at 10 mg/kg, po administered 1 hr prior carrageenan challenge measured after 3 hrs by plethysmometry; format: functional
Procedure, shortened: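 Male SPF/VAF Sprague-Dawley rats (Crj:CD(SD), 5 weeks, 110–130 g), fasted overnight, given carrageenan intraplantarly in the hind paw. Test compound or vehicle (5% (v/v) Tween 80 in distilled water) dosed orally at 1 mL/100 g body weight 1 h before carrageenan. Foot volume read by water-displacement plethysmometer before and 3 h after injection; percent inhibition relative to vehicle group taken as 0%.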

T2 sequence (P23219 whole entry): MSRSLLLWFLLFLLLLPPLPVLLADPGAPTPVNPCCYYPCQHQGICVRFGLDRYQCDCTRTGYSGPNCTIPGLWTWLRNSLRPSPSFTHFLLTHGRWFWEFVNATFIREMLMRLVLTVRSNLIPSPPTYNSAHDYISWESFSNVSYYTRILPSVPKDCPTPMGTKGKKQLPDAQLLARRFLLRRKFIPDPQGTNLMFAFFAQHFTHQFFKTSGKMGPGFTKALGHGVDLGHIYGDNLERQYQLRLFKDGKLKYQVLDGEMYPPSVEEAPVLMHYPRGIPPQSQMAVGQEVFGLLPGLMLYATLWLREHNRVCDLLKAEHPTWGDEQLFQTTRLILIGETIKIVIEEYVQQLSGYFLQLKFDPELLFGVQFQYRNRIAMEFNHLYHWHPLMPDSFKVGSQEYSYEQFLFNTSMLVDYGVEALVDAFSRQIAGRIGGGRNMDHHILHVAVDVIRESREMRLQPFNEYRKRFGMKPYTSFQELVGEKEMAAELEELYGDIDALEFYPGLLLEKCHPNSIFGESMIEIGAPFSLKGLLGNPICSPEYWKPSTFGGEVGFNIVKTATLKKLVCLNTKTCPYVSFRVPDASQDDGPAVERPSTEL
Chain of COX-1/COX-2 (Homo sapiens) (P23219 whole entry, looked up, one chain of several): as the sequence (P23219 whole entry) above

Row | SMILES | IC50 [1] [nM] | IC50 [2] [nM] | IC50 [3] [nM] | IC50 [4] [nM] | Ratio IC50 [5] | inhibition in vivo at 10 mg/kg [6] [%]
1 | CCc1ccnc(C(=O)c2[nH]c3ccc(OC(F)(F)F)cc3c2CC(=O)O)c1 | 421 | > 10000 | 5700 | > 100000 |  | 
2 | COc1ccc2c(CC(=O)O)c(C(=O)c3cc(C)ccn3)[nH]c2c1 | 128 | > 10000 | 1900 | > 100000 | > 78.1 | 
3 | Cc1ccnc(C(=O)c2[nH]c3cc(Cl)c(F)cc3c2CC(=O)O)c1 | 6.77 | 65.9 | 100 | 7700 | 9.73 | 
4 | Cc1ccnc(C(=O)c2[nH]c3cc(F)ccc3c2CC(=O)O)c1 | 9.81 | 849 | 155 | 33500 | 86.5 | 70
5 | O=C(O)Cc1c(C(=O)c2cc3c(cn2)CCCC3)[nH]c2cc(Cl)ccc12 | 19.2 | > 10000 |  |  | > 521 | 
6 | CCc1ccc2c(CC(=O)O)c(C(=O)c3cc(C)ccn3)[nH]c2c1 | 414 | > 10000 |  |  |  | 
7 | Cc1ccnc(C(=O)c2[nH]c3ccc(OC(F)(F)F)cc3c2CC(=O)O)c1 | 39.6 | 1000 | 1900 | > 100000 |  | 
8 | CCc1cc(C(=O)c2[nH]c3cc(Cl)ccc3c2CC(=O)O)ncc1Cl | 30.7 | > 10000 |  |  | > 326 | 
9 | COc1ccc2[nH]c(C(=O)c3cc(C)ccn3)c(CC(=O)O)c2c1 | 128 | 3050 | 2200 | > 100000 | 23.8 | 
10 | Cc1ccnc(C(=O)c2[nH]c3ccc(F)cc3c2CC(=O)O)c1 | 5.68 | 150 | 150 | 21400 | 26.4 | 
11 | CCOc1cnc(C(=O)c2[nH]c3cc(Cl)ccc3c2CC(=O)O)cc1CC | 598 | > 10000 |  |  |  | 
12 | CCc1ccc2[nH]c(C(=O)c3cc(C)ccn3)c(CC(=O)O)c2c1 | 15.7 | 882 | 1600 | 47000 |  | 
13 | Cc1ccnc(C(=O)c2[nH]c3ccc(C(C)(C)C)cc3c2CC(=O)O)c1 | 41.5 | 1510 |  |  |  | 
